For orientation: inhibition means the drop in the measured response relative to a control, in per cent.

The structures appear in SMILES notation. Where a SMILES comes first, the peptide text is derived from it.

Results on one compound are retold here after ChEMBL document CHEMBL6182829, “Developing peptide-based fusion inhibitors as an antiviral strategy utilizing coronin 1 as a template” (RSC Med Chem, 2025).

This experiment deals with Lipid bilayer. Description: Inhibition of PEG-induced DOPC/DOPE/DOPG (60/30/10 mol%) small unilamellar vesicles assessed as lipid mixing at 1:100 compound: lipid concentration preincubated for 10 mins followed by PEG addition by spectrofluorometric analysis (reference value: 57.4 +/- 2.2 %). Put shortly: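 Lipid mixing followed as FRET dilution. Vesicles carrying 0.8 mol% NBD-PE and Rh-PE mixed 1:9 with probe-free vesicles at 200 μM lipid. Peptide 2 μM added 10 min before 6% (w/v) PEG at 37 °C. NBD donor intensity rise recorded over time; TX-100 defines complete mixing.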

`CC[C@H](C)[C@H](NC(=O)[C@H](CC(C)C)NC(=O)[C@H](C)NC(=O)[C@@H](NC(=O)[C@H](Cc1ccccc1)NC(=O)[C@H](CCCCN)NC(=O)[C@@H]1CCCN1C(=O)[C@H](CC(N)=O)NC(=O)[C@@H](NC(=O)[C@H](C)NC(=O)[C@H](CS)NC(=O)[C@H](Cc1ccccc1)NC(=O)CNC(=O)[C@H](CO)NC(=O)[C@H](CC(=O)O)NC(=O)[C@H](Cc1c[nH]c2ccccc12)NC(=O)[C@@H](NC(=O)[C@@H](N)[C@@H](C)O)[C@@H](C)O)C(C)C)C(C)C)C(=O)N[C@@H](CS)C(=O)N[C@@H](CC(=O)O)C(=O)N[C@@H](Cc1c[nH]c2ccccc12)C(=O)N[C@@H](CO)C(=O)NCC(=O)O` (H-TTWDSGFCAVNPKFVALICDWSG-OH): the inhibition came to 69%.
